The text below walks through data of article PMC12059896 (ACS Omega, 2025).

The test system of one series is LNCaP cells. As to the kind of experiment: XTT cytotoxicity assay in LNCaP cells. It is filed as cell-based. The following applies: 24 h and 72 h, n = 4 (Figures 6, 7). The method in brief:
(§1)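 Cells kept in RPMI with 10% FBS and 1% penicillin–streptomycin at 37 °C, 5% CO2. Seeded at 6 × 10^3 (LNCaP) or 3 × 10^3 (PC-3) per well, attached 24 h, then exposed to free drugs or leucine-coupled drugs. At 24 and 72 h, XTT added for 3 h at 37 °C; absorbance read at 450 nm. Controls: 0.05% DMSO and medium alone. Mean ± SD, n = 4.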

Series [1] deals with PC-3 cells. Put plainly: XTT cytotoxicity assay in PC-3 cells. Format: cell-based. The conditions noted are these: 24 h and 72 h, n = 4 (Figures 6, 7). Put shortly: as §1
In general terms: Tetrazolium dyes change colour on reduction, which living cells bring about.

The conditions of series [2]: cited from earlier work.
The subject of series [3] is PC-3 cells. The following applies: PC-3 cells do not express PSA; ref 10 (Bakthavatsalam et al. 2020); cited from earlier work.

Take `COC1C(=O)C2(C)C(OC)CC3OCC3(OC(C)=O)C2C(OC(=O)c2ccccc2)C2(O)CC(OC(=O)C(OC(=O)C(N)CC(C)C)C(NC(=O)OC(C)(C)C)c3ccccc3)C(C)=C1C2(C)C` [L-cabazitaxel, NH2-Leu-Cabazitaxel]: the “cytotoxicity of drug compared with its leucine conjugate, LNCaP” value with LNCaP cells is reported as “comparable cytotoxicity”. Also, the “cytotoxicity of drug compared with its leucine conjugate, PC-3” value with PC-3 cells [1] was “comparable cytotoxicity”.

Regarding `CCc1c2c(nc3ccc(O)cc13)-c1cc3c(c(=O)n1C2)COC(=O)C3(CC)OC(=O)C(N)CC(C)C` (stereo not shown) [L–SN–38, NH2-Leu–SN–38], the “cytotoxicity of drug compared with its leucine conjugate, LNCaP” value with LNCaP cells is given as “comparable cytotoxicity”. For the same molecule, the “cytotoxicity of drug compared with its leucine conjugate, PC-3” value in the series on PC-3 cells [1] is “comparable cytotoxicity”.

As for `CCc1c2c(nc3ccc(O)cc13)-c1cc3c(c(=O)n1C2)COC(=O)[C@]3(O)CC` [SN-38, 7-Ethyl-10-hydroxycamptothecin], the “cytotoxicity of drug compared with its leucine conjugate, LNCaP” value in the series on LNCaP cells is given as “comparable cytotoxicity”. In addition, the “cytotoxicity of drug compared with its leucine conjugate, PC-3” value in the series on PC-3 cells [1] is recorded as “comparable cytotoxicity”. In addition, the “potency relative to CPT-11 in inducing antitumor activity” value in series [2] was 100- to 1000 fold.

As to `CO[C@H]1C(=O)[C@]2(C)[C@@H](OC)C[C@H]3OC[C@@]3(OC(C)=O)[C@H]2[C@H](OC(=O)c2ccccc2)[C@]2(O)C[C@H](OC(=O)[C@H](O)[C@@H](NC(=O)OC(C)(C)C)c3ccccc3)C(C)=C1C2(C)C` [cabazitaxel], in the series on LNCaP cells, the “cytotoxicity of drug compared with its leucine conjugate, LNCaP” value is listed as “comparable cytotoxicity”. Moreover, the “cytotoxicity of drug compared with its leucine conjugate, PC-3” value with PC-3 cells [1] is “comparable cytotoxicity”.

Consider Ac-HSSKLQL-PAB-dithiocarbamate, for which the “cytotoxicity in PC-3 cells” value in the series with PC-3 cells [3] is “demonstrated cytotoxicity in PC-3 cells”.
